From PubChem BioAssay
NOD2 RIPK2 PPI: inhibitors of human NOD2-RIPK2 interaction. CHO BLA complementation NOD2-RIPK2, CCF4 ratio. AID 624267. 360,000 compounds, 0.38% hits. O43353. inhibition, % at 4.98 µM; in the data active = inhibition above about 21%
Target sequence (O43353 whole entry, looked up): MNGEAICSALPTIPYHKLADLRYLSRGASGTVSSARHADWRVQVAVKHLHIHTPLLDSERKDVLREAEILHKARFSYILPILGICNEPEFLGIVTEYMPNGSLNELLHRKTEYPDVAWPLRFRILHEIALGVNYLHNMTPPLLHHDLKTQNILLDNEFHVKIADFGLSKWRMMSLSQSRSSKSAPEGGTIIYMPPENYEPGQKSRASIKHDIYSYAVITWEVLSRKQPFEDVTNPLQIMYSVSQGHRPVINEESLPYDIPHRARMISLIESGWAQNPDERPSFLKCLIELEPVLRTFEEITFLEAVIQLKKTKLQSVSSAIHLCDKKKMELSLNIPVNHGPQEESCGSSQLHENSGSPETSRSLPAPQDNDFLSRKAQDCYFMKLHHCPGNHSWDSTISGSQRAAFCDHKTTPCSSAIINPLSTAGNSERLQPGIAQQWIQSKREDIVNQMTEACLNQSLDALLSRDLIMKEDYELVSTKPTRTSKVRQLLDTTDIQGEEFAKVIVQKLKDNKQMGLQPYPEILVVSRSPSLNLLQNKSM
UPR XBP1 act: activators of adaptive arm of unfolded protein response (XBP1) | activation, % at 20 µM | 330,000 compounds, 0.33% hits | CHO-XBP1 luciferase reporter, IRE1-XBP1 UPR activation, luminescence; percent of tunicamycin response, DMSO as zero | AID 463104;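 active = versus positive control, 20 µM dose yields 30% or more activation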
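Material: CHO cell line with stable XBP1 luciferase reporter; schedule: 16-18 h cell attachment at 37 °C, then 6 h compound exposure; signal: glow luminescence from Steady-Glo reagent; medium: serum-containing F12 medium, 10% FBS; benchmarks: tunicamycin 10 µg/mL and vehicle-only wells; read-out: percent activation relative to tunicamycin reference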
TLR4-MyD88 BLA: inhibitors of human TLR4-MyD88 binding; O00206+Q99836; HeLa CL3-4 TLR4/MyD88 BLA complementation, FRET ratio; inhibition, % at 8.4 µM; 200,000 compounds, 0.18% hits; in the data active = inhibition above about 25%
CHOP inhibitor: inhibitors of CHOP induction in ER stress response | CHO-K1 CHOP-promoter luciferase, tunicamycin-induced, 15-18 h | inhibition, % at 10 µM | 220,000 compounds, 3.8% hits | AID 2732;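 active = compounds that reduced the stress-induced luciferase reporter signal by more than about 70% of percent inhibition, limit read from the data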
TLR9-MyD88 block: blocks human TLR9 binding to MyD88; Q9NR96+Q99836; CHO BLA complementation TLR9-MyD88, CCF4 FRET ratio; inhibition, % at 4.98 µM; 340,000 compounds, 0.21% hits;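 active = inhibition above the mean over all tested compounds plus 3 SD, cut at about 21% in these data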
UPR CHOP act: activators of apoptotic arm of unfolded protein response (CHOP). activation, % at 10 µM. CHO-CHOP luciferase reporter, UPR activation, luminescence; percent of tunicamycin response over DMSO baseline. 330,000 compounds, 0.34% hits;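 active = at 10 µM dose, activation of 40% or more, normalized to positive control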
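System: CHO CHOP reporter cells. Amount: 500 cells per well. Buffer or medium: F12 medium, 10% FBS. Compound dosing: one dose, 10 µM in 0.5% DMSO. Incubation: 6 h compound exposure at 37 °C after overnight seeding. Technique: Steady-Glo luciferase luminescence. Benchmarks: tunicamycin and DMSO controls.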
Large screens that a line does not name were inactive. This is one part of a sample in which hits are shown more often than they occur.

Cc1ccc(N2CC(NC(=O)N3CCN(C(=O)c4ccco4)CC3)CC2=O)cc1 (stereo not drawn)	none (no result: TLR4-MyD88 BLA, CHOP inhibitor)
CCCCCCSc1ccc(-c2nc3ccccn3c2NCCCC)cc1	none (no result: TLR4-MyD88 BLA, CHOP inhibitor)
Cc1ccn2c(Nc3ccc4c(c3)OCO4)c(-c3ccccn3)nc2c1	CHOP inhibitor 78
CCOC(=O)/C(N=Nc1c(Br)cc(Br)cc1Br)=C(\C)O	CHOP inhibitor 85
COc1nnc(-c2ccc(N3CCCCC3)c(NC(=O)C3CCCCC3)c2)c2ccccc12	CHOP inhibitor 80
NC(=S)c1ccc[n+]([C@@H]2O[C@@H](COP(=O)([O-])OP(=O)(O)OC[C@H]3O[C@@H](n4cnc5c(N)ncnc54)C(OP(=O)(O)O)[C@H]3O)C(O)C2O)c1 (stereo partly drawn)	none (no result: NOD2 RIPK2 PPI, UPR XBP1 act, TLR4-MyD88 BLA, TLR9-MyD88 block, UPR CHOP act)
CCc1c(C#N)c(SCCC(=O)Nc2ccc(F)cc2)nc2c1C(=O)CC(C)(C)C2	CHOP inhibitor 88
O=C(CCS(=O)(=O)c1ccccc1)NC12CC3CC(CC(C3)C1)C2	CHOP inhibitor 74.5
CCCc1nc(SC2CCCC2)c2c(=O)n(C)c(=O)n(C)c2n1	CHOP inhibitor 75 (no result: TLR4-MyD88 BLA)
C[C@@H]1CN([C@H](C)CO)C(=O)CCCn2nncc2CO[C@@H]1CN(C)C(=O)c1ccc(N2CCN(C)CC2)cc1	none (no result: UPR XBP1 act, TLR4-MyD88 BLA, CHOP inhibitor, UPR CHOP act)
CCOC(=O)[C@]12CCCC=C1N(Cc1ccccc1)C(=O)[C@H](CC(=O)NCC13CC4CC(CC(C4)C1)C3)C2	none (no result: UPR XBP1 act, TLR4-MyD88 BLA, CHOP inhibitor, TLR9-MyD88 block, UPR CHOP act)
Cc1ccc(Cn2c(=O)cc(C(=O)O)c3ccccc32)cc1	none
Cc1cc(NC(=O)c2ccc3nc(-c4ccccc4)c(-c4ccccc4)nc3c2)no1	CHOP inhibitor 78.4
COc1ccc(N=Nc2[nH]c3ccc(C)cc3c2O)cc1	CHOP inhibitor 91
COc1ccc(C(=O)Nc2cc3c(cc2OC)CCCC3)cc1Br	CHOP inhibitor 82
O=C(O)CCC(=O)N1CCCC1C(=O)O (stereo not drawn)	none (no result: NOD2 RIPK2 PPI, UPR XBP1 act, TLR4-MyD88 BLA, TLR9-MyD88 block, UPR CHOP act)
CCN(c1ccccc1)S(=O)(=O)c1cc(C(=O)Nc2cccc(Cl)c2)ccc1F	none
CCN(CC)c1ccc(/C=N/NC(=O)c2cccc(S(=O)(=O)Nc3ccccc3OC)c2)c(O)c1	NOD2 RIPK2 PPI 21, TLR9-MyD88 block 21
CCc1c(C)[nH]c(C(=O)OCc2ccccc2)c1C	CHOP inhibitor 79 (no result: UPR XBP1 act, UPR CHOP act)
CCN(CC)c1c(-c2ccccc2)c2cc(C)ccc2[nH]c1=O	CHOP inhibitor 95
CC(C)=CCC[C@H](C)C[C@@H]1Cc2[nH][nH]c(=O)c2[C@H](c2ccc(F)cc2)O1	none (no result: UPR XBP1 act, TLR4-MyD88 BLA, CHOP inhibitor, TLR9-MyD88 block, UPR CHOP act)
COc1ccc(NS(=O)(=O)c2cc([N+](=O)[O-])ccc2N/N=C\c2c(C)[nH]c3ccccc23)cc1	none
O=C(CCNS(=O)(=O)c1cccc2nonc12)NCCc1ccc(Cl)cc1	CHOP inhibitor 76
CCOC(=O)c1sc(NC(=O)CSc2n[nH]c(-c3ccncc3)n2)c(C#N)c1C	CHOP inhibitor 85
CN(CCOCCOc1ccc2ccccc2c1)Cc1ccccc1	CHOP inhibitor 71
COc1ccc(NC(=O)CN(c2ccc(C(C)C)cc2)S(=O)(=O)c2c(C)noc2C)cc1OC	CHOP inhibitor 71
Cc1cc(C)cc(-n2nnnc2SCC(=O)Nc2nc(-c3ccc(F)cc3)cs2)c1	CHOP inhibitor 89
Cc1nc2oc3c(=O)[nH]cnc3c2c2c1COC(C)(C)C2	none (no result: TLR4-MyD88 BLA)
CCNC(=S)N/N=C/c1cn(Cc2ccccc2F)c2ccccc12	CHOP inhibitor 77
Cc1cc(C)n(-c2nc(NCC(C)O)c3c4c(sc3n2)COC(C)(C)C4)n1 (stereo not drawn)	none
O=C(c1cc(COc2ccccc2)on1)N1CCCC(CN2CCOCC2)C1 (stereo not drawn)	none (no result: TLR4-MyD88 BLA, CHOP inhibitor)
Cc1ccc(S(=O)(=O)N/N=C/c2cccc([N+](=O)[O-])c2)cc1	none
Cn1c(=O)c2c(SCc3ccccn3)nc(C3CC3)nc2n(C)c1=O	none
COc1ccc(NC(=O)c2c(NC(=O)CNCc3ccco3)sc3c2CCC3)c(OC)c1	CHOP inhibitor 71
Cc1ccc([N+](=O)[O-])cc1-c1[nH]c(-c2ccc(O)c(O)c2)nc1-c1ccccc1	none
CCC(C(=O)NC1CCCC1)n1c(-c2ccnc3ccccc23)nc2ccccc21 (stereo not drawn)	none (no result: UPR XBP1 act, TLR4-MyD88 BLA, CHOP inhibitor, TLR9-MyD88 block, UPR CHOP act)
CC1CCN(S(=O)(=O)c2cccc(C(=O)NCc3cccs3)c2)CC1	CHOP inhibitor 73
COC(=O)C1=C(N)Oc2cc(C)n(CCCn3ccnc3)c(=O)c2C1c1ccc(Cl)cc1 (stereo not drawn)	CHOP inhibitor 77
FC(F)(F)c1cc(Cc2nc3ccccc3n2C(CCc2ccccc2)c2nc3ccccc3[nH]2)cc(C(F)(F)F)c1 (stereo not drawn)	none (no result: UPR XBP1 act, TLR4-MyD88 BLA, CHOP inhibitor, TLR9-MyD88 block, UPR CHOP act)
CCCOc1ccc(-c2nnc(-c3ccco3)o2)cc1	none
OCCNCc1cc(Br)ccc1OCc1ccc(Cl)cc1Cl	CHOP inhibitor 90 (no result: UPR XBP1 act, UPR CHOP act)
O=C(C1CC2C=CC1C2)N1CCN(c2ccccc2)CC1 (stereo not drawn)	none
Cc1cc(C(=O)CSc2nc3ccccc3o2)c(C)n1C1CC1	none
CCOC(=O)c1c(NC(=O)CSc2c[nH]c3ccccc23)sc2c1CCCC2	CHOP inhibitor 76
O=C(COc1cccc(OC(F)F)c1)Nc1ccc(SC(F)F)cc1	CHOP inhibitor 94
Cc1[nH]c2ccccc2c1/C=C/c1nc2ccccc2c(=O)[nH]1	CHOP inhibitor 76 (no result: TLR4-MyD88 BLA)
Cc1nn(CCCC(=O)Nc2cc(Oc3ccccc3)cc([N+](=O)[O-])c2)c(C)c1[N+](=O)[O-]	none
COc1ccc(S(=O)(=O)Nc2ccccc2-c2nnn(CC(=O)Nc3ccccc3OC)n2)cc1	CHOP inhibitor 76
CO/N=C/c1ccc(N2CCN(C(=O)c3ccc(C)cc3)CC2)c([N+](=O)[O-])c1	CHOP inhibitor 73
COc1ccc(/C(C)=N/OC/C(O)=C(\C#N)c2nc3ccccc3[nH]2)c(OC)c1	CHOP inhibitor 95
Cc1ccc(NC(=O)Nc2ccc(F)cc2)nc1	CHOP inhibitor 77
CCc1ccccc1N1CCN(S(=O)(=O)c2ccc(F)c(C)c2)CC1	CHOP inhibitor 74
c1ccc(CCNc2ncnc3ccccc23)cc1	none
CCN1C(=O)C(CC(=O)Nc2ccc(Br)cc2)N(CCCc2ccccc2)C1=S (stereo not drawn)	CHOP inhibitor 89
O=C(O)c1ccc2c(=O)[nH]c(CCl)nc2c1	none
Cc1cc(C)c(S(=O)(=O)c2ccc(Cl)cc2C)c(Cl)n1	none
Cc1ccc(NC(=O)C(OC(=O)c2ccc(NC(N)=O)cc2)c2ccccc2)cc1Cl (stereo not drawn)	CHOP inhibitor 91
COc1ccc(/C=N/n2cnc3c([nH]c4ccc(F)cc43)c2=O)cc1CSc1ccccn1	CHOP inhibitor 80 (no result: TLR4-MyD88 BLA)
